ChEMBL document CHEMBL5705905, “Pharmacological targeting of kinases MST1 and MST2 augments tissue repair and regeneration” (Sci Transl Med, 2016)

What was measured:
[1] = target: Phosphorylase b kinase gamma catalytic chain, skeletal muscle/heart isoform (Homo sapiens) (UniProt Q16816); assay: Inhibition of PHKG1 (unknown origin) assessed as remaining activity at 1 uM by Kinome scan method relative to control
[2] = target: TGF-beta receptor type-2 (Homo sapiens) (UniProt P37173); assay: Inhibition of TGFBR2 (unknown origin) assessed as remaining activity at 1 uM by Kinome scan method relative to control
[3] = target: Casein kinase I isoform gamma-3 (Homo sapiens) (UniProt Q9Y6M4); assay: Inhibition of CSNK1G3 (unknown origin) assessed as remaining activity at 1 uM by Kinome scan method relative to control
In short: (§1)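 Active-site-dependent competition-binding profiling (KINOMEscan) at 1 μM against a 468-kinase panel; compound supplied from a 10 mM DMSO stock. Read-out is ctrl% = (test signal − positive control signal)/(negative control signal − positive control signal) × 100. DMSO is the negative control (100%) and a control compound the positive control (0%). Lower ctrl% means tighter binding.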

[4] = target: Peripheral plasma membrane protein CASK (Homo sapiens) (UniProt O14936); assay: Inhibition of CASK (unknown origin) assessed as remaining activity at 1 uM by Kinome scan method relative to control; in short: as §1
Mus musculus = assay: Protection against APAP induced liver injury in mouse assessed as increase in survival rate at 1 mg/kg, ip administered at 2.5 hrs in the presence of NAC […]; assay type: functional
In short: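 Wild-type mice given oral APAP 400 mg/kg, then i.p. vehicle, NAC 250 mg/kg, 1 mg/kg test agent, or NAC plus test agent at 1.5 or 2.5 h. Mortality was tracked with n = 10–11 per group, Mantel-Cox test. Separately, TUNEL was done on liver after 200 mg/kg APAP with treatment at 2.5 h.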

[5] = Cmax in male Sprague-Dawley rat at 10 mg/kg, po measured for 24 hrs by LC-MS/MS analysis; assay type: ADME, organism-based; details: in vivo
In short: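 Sprague-Dawley rats, single intravenous or oral dose. Parameters (half-life, AUC, bioavailability) reported in a supplementary table.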

[6] = target: Cyclin-dependent kinase 16 (Homo sapiens) (UniProt Q00536); assay: Inhibition of PCTK1 (unknown origin) assessed as remaining activity at 1 uM by Kinome scan method relative to control
[7] = target: Rho-associated protein kinase 2 (Homo sapiens) (UniProt O75116); assay: Inhibition of ROCK2 (unknown origin) assessed as remaining activity at 1 uM by Kinome scan method relative to control
[8] = target: Eukaryotic translation initiation factor 2-alpha kinase 1 (Homo sapiens) (UniProt Q9BQI3); assay: Inhibition of EIF2AK1 (unknown origin) assessed as remaining activity at 1 uM by Kinome scan method relative to control
[9] = target: Glycogen synthase kinase-3 alpha (Homo sapiens) (UniProt P49840); assay: Inhibition of GSK3alpha (unknown origin) assessed as remaining activity at 1 uM by Kinome scan method relative to control
[10] = target: Phosphatidylinositol 5-phosphate 4-kinase type-2 gamma (Homo sapiens) (UniProt Q8TBX8); assay: Inhibition of PIP5K2C (unknown origin) assessed as remaining activity at 1 uM by Kinome scan method relative to control
[11] = target: Cyclin-dependent kinase 2 homolog (Plasmodium falciparum (isolate K1 / Thailand)) (UniProt Q07785); assay: Inhibition of Plasmodium falciparum PK5 assessed as remaining activity at 1 uM by Kinome scan method relative to control
[12] = tested on: eIF-2-alpha kinase GCN2 (Homo sapiens), Q9P2K8 [S808G]; assay: Inhibition of GCN2 S808G mutant kinase domain 2 (unknown origin) assessed as remaining activity at 1 uM by Kinome scan method relative to control
[13] = target: Ephrin type-A receptor 6 (Homo sapiens) (UniProt Q9UF33); assay: Inhibition of EPHA6 (unknown origin) assessed as remaining activity at 1 uM by Kinome scan method relative to control
[14] = target: Receptor-interacting serine/threonine-protein kinase 2 (Homo sapiens) (UniProt O43353); assay: Inhibition of RIPK2 (unknown origin) assessed as remaining activity at 1 uM by Kinome scan method relative to control
[15] = target: Mitogen-activated protein kinase 12 (Homo sapiens) (UniProt P53778); assay: Inhibition of P38gamma (unknown origin) assessed as remaining activity at 1 uM by Kinome scan method relative to control
[16] = tested on: Receptor-type tyrosine-protein kinase FLT3 (Homo sapiens), P36888 [K663Q]; assay: Inhibition of FLT3 K663Q mutant (unknown origin) assessed as remaining activity at 1 uM by Kinome scan method relative to control
[17] = target: Epithelial discoidin domain-containing receptor 1 (Homo sapiens) (UniProt Q08345); assay: Inhibition of DDR1 (unknown origin) assessed as remaining activity at 1 uM by Kinome scan method relative to control
HepG2 = assay: Induction of apoptosis in human HepG2 cells overexpressing MST2 assessed as viable cells at 3 uM by annexinV staining (Rvb =84.2 %); assay type: functional; details: read-out: Activity
[18] = target: Serine/threonine-protein kinase Nek10 (Homo sapiens) (UniProt Q6ZWH5); assay: Inhibition of NEK10 (unknown origin) assessed as remaining activity at 1 uM by Kinome scan method relative to control
[19] = target: Tyrosine-protein kinase JAK3 (Homo sapiens) (UniProt P52333); assay: Inhibition of JAK3 JH1 domain (unknown origin) assessed as remaining activity at 1 uM by Kinome scan method relative to control
[20] = Toxicity in APAP induced liver injury in mouse assessed as cancer cell growth at 1 mg/kg, ip administered for > 10 months; assay type: organism-based; details: in vivo, 7300 h
Aurora kinase B = Aurora kinase B (Homo sapiens, UniProt Q96GD4); assay: Binding affinity to AURKB (unknown origin) assessed as dissociation constant
[21] = tested on: Receptor-type tyrosine-protein kinase FLT3 (Homo sapiens), P36888 [D835V]; assay: Inhibition of FLT3 D835V mutant (unknown origin) assessed as remaining activity at 1 uM by Kinome scan method relative to control
[22] = target: Non-receptor tyrosine-protein kinase TNK1 (Homo sapiens) (UniProt Q13470); assay: Inhibition of TNK1 (unknown origin) assessed as remaining activity at 1 uM by Kinome scan method relative to control
[23] = target: Serine/threonine-protein kinase MARK2 (Homo sapiens) (UniProt Q7KZI7); assay: Inhibition of MARK2 (unknown origin) assessed as remaining activity at 1 uM by Kinome scan method relative to control
[24] = target: Ankyrin repeat and protein kinase domain-containing protein 1 (Homo sapiens) (UniProt Q8NFD2); assay: Inhibition of ANKK1 (unknown origin) assessed as remaining activity at 1 uM by Kinome scan method relative to control
In short: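 Active-site-dependent competition-binding (KINOMEscan) panel of 468 kinases, test compound at 1 μM (from a 10 mM DMSO stock). Read-out is ctrl% = (test signal − positive control signal)/(negative control signal − positive control signal) × 100. DMSO is the negative control (100%) and a control compound is the positive control (0%). Lower ctrl% means tighter binding.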

Chain of TGF-beta receptor type-2 (Homo sapiens) (P37173 whole entry, canonical isoform): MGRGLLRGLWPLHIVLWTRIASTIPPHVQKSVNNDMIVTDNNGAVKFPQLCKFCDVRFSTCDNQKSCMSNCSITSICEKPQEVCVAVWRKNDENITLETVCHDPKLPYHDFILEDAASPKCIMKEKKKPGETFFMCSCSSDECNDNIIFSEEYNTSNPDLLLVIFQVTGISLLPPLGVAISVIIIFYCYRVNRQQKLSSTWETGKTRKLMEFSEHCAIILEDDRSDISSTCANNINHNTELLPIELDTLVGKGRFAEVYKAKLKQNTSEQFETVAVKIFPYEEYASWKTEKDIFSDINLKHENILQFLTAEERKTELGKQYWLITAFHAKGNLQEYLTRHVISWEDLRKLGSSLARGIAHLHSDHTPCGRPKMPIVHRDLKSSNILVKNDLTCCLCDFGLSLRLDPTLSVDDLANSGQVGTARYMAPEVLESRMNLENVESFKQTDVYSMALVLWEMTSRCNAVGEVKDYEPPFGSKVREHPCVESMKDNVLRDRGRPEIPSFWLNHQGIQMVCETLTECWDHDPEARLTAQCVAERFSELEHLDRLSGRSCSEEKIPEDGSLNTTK
Chain of Serine/threonine-protein kinase MARK2 (Homo sapiens) (Q7KZI7 whole entry, the tested form may be a part): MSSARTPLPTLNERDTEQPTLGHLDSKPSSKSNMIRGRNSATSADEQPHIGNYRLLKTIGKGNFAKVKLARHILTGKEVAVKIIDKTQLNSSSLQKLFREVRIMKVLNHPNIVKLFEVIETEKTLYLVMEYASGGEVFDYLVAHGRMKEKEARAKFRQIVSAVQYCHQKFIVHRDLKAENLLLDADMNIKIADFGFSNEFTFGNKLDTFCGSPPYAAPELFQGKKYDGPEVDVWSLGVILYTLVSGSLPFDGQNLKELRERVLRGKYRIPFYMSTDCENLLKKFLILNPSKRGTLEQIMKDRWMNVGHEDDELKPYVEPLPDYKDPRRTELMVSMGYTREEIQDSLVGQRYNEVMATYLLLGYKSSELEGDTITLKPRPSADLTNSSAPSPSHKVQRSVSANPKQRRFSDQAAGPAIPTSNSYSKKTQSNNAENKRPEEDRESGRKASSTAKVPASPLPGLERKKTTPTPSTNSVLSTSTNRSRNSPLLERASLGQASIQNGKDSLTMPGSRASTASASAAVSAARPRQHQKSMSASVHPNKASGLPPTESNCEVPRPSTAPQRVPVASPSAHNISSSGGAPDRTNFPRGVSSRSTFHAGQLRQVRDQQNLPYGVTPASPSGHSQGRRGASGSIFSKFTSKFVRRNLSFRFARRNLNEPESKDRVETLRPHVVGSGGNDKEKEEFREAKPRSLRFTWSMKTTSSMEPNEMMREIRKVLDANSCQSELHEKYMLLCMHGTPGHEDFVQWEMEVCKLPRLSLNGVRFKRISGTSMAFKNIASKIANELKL
Chain of Aurora kinase B (Q96GD4 whole entry): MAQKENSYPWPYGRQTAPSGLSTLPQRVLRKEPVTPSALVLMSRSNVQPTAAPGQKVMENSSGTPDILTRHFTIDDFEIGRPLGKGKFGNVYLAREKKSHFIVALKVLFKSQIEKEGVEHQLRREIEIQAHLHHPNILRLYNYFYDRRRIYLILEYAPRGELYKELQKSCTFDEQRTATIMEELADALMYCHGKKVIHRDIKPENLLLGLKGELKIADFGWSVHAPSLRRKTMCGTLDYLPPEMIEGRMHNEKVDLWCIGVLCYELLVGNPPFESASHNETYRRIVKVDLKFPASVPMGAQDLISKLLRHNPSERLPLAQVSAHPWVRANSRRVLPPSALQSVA
Chain of Serine/threonine-protein kinase Nek10 (Homo sapiens) (Q6ZWH5 whole entry, the tested form may be a part): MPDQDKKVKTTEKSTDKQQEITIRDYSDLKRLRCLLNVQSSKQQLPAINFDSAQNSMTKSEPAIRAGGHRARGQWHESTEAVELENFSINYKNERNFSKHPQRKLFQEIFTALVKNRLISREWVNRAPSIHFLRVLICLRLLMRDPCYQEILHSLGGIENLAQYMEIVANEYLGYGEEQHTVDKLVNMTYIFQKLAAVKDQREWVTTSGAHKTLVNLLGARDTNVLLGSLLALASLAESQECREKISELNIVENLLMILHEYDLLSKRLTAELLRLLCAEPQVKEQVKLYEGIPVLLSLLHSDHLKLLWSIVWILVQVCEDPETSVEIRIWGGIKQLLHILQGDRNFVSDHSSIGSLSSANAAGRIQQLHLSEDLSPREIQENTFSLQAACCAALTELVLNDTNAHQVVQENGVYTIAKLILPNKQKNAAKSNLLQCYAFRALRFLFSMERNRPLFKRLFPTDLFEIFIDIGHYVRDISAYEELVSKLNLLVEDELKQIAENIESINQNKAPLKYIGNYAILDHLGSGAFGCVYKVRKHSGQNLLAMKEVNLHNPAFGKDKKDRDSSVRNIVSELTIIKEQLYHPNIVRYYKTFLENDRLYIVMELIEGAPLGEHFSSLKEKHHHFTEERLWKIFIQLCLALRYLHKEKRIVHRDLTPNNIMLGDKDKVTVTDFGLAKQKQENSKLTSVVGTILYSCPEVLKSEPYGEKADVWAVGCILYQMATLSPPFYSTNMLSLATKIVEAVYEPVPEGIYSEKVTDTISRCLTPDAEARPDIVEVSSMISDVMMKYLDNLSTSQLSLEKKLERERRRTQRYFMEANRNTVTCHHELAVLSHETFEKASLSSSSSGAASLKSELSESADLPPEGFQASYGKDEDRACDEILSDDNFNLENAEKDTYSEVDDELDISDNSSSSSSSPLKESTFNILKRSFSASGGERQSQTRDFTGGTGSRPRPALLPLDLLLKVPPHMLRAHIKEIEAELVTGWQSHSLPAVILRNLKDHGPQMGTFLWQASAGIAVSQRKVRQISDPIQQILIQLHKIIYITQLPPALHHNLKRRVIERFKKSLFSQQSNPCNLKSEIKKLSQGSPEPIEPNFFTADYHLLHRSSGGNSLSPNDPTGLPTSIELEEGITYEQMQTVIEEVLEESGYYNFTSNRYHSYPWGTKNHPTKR
Chain of Phosphatidylinositol 5-phosphate 4-kinase type-2 gamma (Homo sapiens) (Q8TBX8 whole entry): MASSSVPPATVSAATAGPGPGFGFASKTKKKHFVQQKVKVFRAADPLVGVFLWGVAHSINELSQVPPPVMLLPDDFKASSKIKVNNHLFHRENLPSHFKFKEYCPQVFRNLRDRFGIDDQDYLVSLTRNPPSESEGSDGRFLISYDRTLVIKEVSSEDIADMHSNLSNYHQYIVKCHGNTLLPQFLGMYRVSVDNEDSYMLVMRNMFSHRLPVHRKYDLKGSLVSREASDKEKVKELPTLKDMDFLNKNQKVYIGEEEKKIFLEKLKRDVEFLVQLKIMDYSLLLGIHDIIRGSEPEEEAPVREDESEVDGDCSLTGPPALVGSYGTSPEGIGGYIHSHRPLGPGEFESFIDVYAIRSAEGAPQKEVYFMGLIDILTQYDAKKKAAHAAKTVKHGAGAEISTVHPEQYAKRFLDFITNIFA
Chain of Peripheral plasma membrane protein CASK (Homo sapiens) (O14936 whole entry): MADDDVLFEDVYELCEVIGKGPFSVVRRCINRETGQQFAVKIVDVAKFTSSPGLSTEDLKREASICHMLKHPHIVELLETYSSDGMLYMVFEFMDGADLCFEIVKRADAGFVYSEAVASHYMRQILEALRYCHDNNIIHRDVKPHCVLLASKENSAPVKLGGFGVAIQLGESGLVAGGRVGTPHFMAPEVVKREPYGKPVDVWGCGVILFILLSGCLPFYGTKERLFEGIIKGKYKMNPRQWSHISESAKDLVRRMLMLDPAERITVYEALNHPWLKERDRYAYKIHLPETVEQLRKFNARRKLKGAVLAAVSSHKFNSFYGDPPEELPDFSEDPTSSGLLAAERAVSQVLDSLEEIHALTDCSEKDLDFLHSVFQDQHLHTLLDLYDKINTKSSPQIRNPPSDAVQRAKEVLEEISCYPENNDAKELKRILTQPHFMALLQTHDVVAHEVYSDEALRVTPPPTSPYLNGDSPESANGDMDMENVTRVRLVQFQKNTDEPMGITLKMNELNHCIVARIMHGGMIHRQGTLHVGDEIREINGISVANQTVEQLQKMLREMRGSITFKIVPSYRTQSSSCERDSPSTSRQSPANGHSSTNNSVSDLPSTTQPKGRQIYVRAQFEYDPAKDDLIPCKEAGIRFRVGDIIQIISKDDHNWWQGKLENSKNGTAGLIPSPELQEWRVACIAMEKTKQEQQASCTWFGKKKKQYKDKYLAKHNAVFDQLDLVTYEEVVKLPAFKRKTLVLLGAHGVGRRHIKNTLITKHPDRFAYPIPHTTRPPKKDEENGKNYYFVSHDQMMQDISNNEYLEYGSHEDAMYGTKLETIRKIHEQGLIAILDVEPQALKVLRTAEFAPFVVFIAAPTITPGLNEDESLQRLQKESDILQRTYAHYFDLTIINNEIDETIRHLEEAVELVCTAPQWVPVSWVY
Chain of Ankyrin repeat and protein kinase domain-containing protein 1 (Homo sapiens) (Q8NFD2 whole entry, the tested form may be a part): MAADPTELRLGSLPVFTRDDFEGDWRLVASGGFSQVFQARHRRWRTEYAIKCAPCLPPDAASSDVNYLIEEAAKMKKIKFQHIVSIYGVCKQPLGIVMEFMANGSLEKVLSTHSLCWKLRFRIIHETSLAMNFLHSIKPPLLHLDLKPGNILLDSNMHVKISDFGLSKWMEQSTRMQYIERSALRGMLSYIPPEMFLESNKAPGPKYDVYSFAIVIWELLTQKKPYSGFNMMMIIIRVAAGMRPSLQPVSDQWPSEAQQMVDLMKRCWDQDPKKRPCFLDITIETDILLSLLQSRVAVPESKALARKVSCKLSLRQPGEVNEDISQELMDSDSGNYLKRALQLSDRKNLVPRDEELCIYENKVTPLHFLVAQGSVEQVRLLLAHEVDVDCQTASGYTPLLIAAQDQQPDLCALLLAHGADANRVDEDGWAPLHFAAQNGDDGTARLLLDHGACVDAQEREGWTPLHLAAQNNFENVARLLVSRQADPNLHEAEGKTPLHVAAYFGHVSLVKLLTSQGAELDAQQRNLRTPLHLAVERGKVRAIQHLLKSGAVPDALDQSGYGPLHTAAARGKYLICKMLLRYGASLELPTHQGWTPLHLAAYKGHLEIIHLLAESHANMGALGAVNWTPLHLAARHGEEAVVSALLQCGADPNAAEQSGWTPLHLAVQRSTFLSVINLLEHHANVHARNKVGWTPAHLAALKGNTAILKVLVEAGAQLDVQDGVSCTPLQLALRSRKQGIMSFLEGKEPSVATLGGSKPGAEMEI

Question: For `CN1C(=O)c2sccc2N(C)c2nc(Nc3ccc(S(N)(=O)=O)cc3)ncc21`, which Activity [1] is on record?
Answer: Its Activity is 100%.

Question: And the Activity [2]?
Answer: Its Activity is 100%.

Question: And the Activity [3]?
Answer: The Activity was 72%.

Question: What about the Activity [4] of the same compound?
Answer: The Activity was 78%.

Question: And the Activity (Mus musculus)?
Answer: Its Activity is ~40%.

Question: And the Cmax [5]?
Answer: The Cmax was 118 ng/mL.

Question: And the Activity [6]?
Answer: The Activity was 93%.

Question: And the Activity [7]?
Answer: Its Activity is 96%.

Question: What about the Activity [8] of the same compound?
Answer: Its Activity is 94%.

Question: What about the Activity [9] of the same compound?
Answer: Its Activity is 100%.

Question: What about the Activity [10] of the same compound?
Answer: Its Activity is 8%.

Question: What about the Activity [11] of the same compound?
Answer: Its Activity is 93%.

Question: What about the Activity [12] of the same compound?
Answer: The Activity was 100%.

Question: And the Activity [13]?
Answer: Its Activity is 99%.

Question: What about the Activity [14] of the same compound?
Answer: Its Activity is 100%.

Question: And the Activity [15]?
Answer: The Activity was 48%.

Question: And the Activity [16]?
Answer: Its Activity is 87%.

Question: And the Activity [17]?
Answer: Its Activity is 63%.

Question: And the viability at 3 µM (HepG2)?
Answer: The viability at 3 µM was 93.1%.

Question: What about the Activity [18] of the same compound?
Answer: Its Activity is 70%.

Question: And the Activity [19]?
Answer: Its Activity is 73%.

Question: What about the Activity [20] of the same compound?
Answer: Its Activity is “Non-Toxic”.

Question: What about the Kd (Aurora kinase B) of the same compound?
Answer: The Kd was 0.04 µM.

Question: And the Activity [21]?
Answer: Its Activity is 18%.

Question: What about the Activity [22] of the same compound?
Answer: The Activity was 69%.

Question: What about the Activity [23] of the same compound?
Answer: The Activity was 93%.

Question: What about the Activity [24] of the same compound?
Answer: The Activity was 41%.
